Residues, ends and D or L forms follow the SMILES beside them.
Assays:
[1] = system: HCT-116; assay: Growth inhibition of human HCT116 cells at 5 uM after 24 hrs by [3H]thymidine uptake assay; format: functional; conditions: read-out: GI
[2] = Growth inhibition of human PL45 cells at 5 uM after 24 hrs by [3H]thymidine uptake assay; format: functional; conditions: read-out: GI
[3] = Inhibition of HSP90
[4] = Growth inhibition of Pancreatic cancer cells; format: functional, cell-based; conditions: Cancer cell lines
[5] = Potency index, ratio of novobiocin IC50 to compound IC50 for HSP90 HSP90
[6] = Cytotoxicity against human K2 O/E cells over expressing tetracycline inducible IP6K2 protein assessed as cell survival; format: functional
In short: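 Stable tetracycline-inducible Myc-IP6K2 HEK293 line. IP6K2 overexpression induced with 1 μg/mL tetracycline for 24 h; wild-type control cells got vehicle alone. Cells then exposed to 25 nM drug or DMSO (no drug) for 48 h. Viability read by CCK-8 assay and expressed relative to control set at 100%.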

Row | SMILES | inhibition of growth at 5 µM [1] | inhibition of growth at 5 µM [2] | EC50 [3] | IC50 [4] | Ratio IC50 [5] | Survival [6]
1 | CC(C)C[C@@H]1NC(=O)[C@H](Cc2ccccc2)NC(=O)[C@@H](CC(C)C)NC(=O)[C@@H](C(C)C)NC(=O)[C@H](CC(C)C)NC(=O)[C@@H](CC(C)C)NC(=O)[C@@H](Cc2ccccc2)NC(=O)[C@@H](CC(C)C)NC(=O)[C@@H](C(C)C)NC(=O)[C@@H](CC(C)C)NC1=O | 0% | 17% | – | – | – | –
2 | CC(C)C[C@@H]1NC(=O)[C@H](Cc2ccccc2)NC(=O)[C@@H](CC(C)C)NC(=O)[C@@H](C(C)C)NC(=O)[C@H](CC(C)C)NC(=O)[C@@H](CC(C)C)NC(=O)[C@H](Cc2ccccc2)NC(=O)[C@@H](CC(C)C)NC(=O)[C@@H](C(C)C)NC(=O)[C@@H](CC(C)C)NC1=O | 0% | 4% | – | – | – | –
3 | CC(C)C[C@@H]1NC(=O)[C@H](Cc2ccccc2)NC(=O)[C@@H](CC(C)C)NC(=O)[C@@H](C(C)C)NC(=O)[C@@H](CC(C)C)NC(=O)[C@H](CC(C)C)NC(=O)[C@H](Cc2ccccc2)NC(=O)[C@@H](CC(C)C)NC(=O)[C@@H](C(C)C)NC(=O)[C@@H](CC(C)C)NC1=O | 17% | 21% | – | – | – | –
4 | CO[C@@H]1[C@@H](OC(N)=O)[C@@H](O)[C@H](Oc2ccc3c(O)c(NC(=O)c4ccc(O)c(CC=C(C)C)c4)c(=O)oc3c2C)OC1(C)C [NOVOBIOCIN] | – | – | 100000 nM | – | – | –
5 | CC(C)C[C@@H]1NC(=O)[C@H](C(C)C)NC(=O)[C@@H](CC(C)C)NC(=O)[C@@H](Cc2ccccc2)NC(=O)[C@H](Cc2ccccc2)NC(=O)[C@H](CC(C)C)NC(=O)[C@H](C(C)C)NC(=O)[C@@H](CC(C)C)NC(=O)[C@@H](Cc2ccccc2)NC(=O)[C@H](Cc2ccccc2)NC1=O | 0% | 10% | – | – | – | –
6 | CC(C)C[C@@H]1NC(=O)[C@H](Cc2ccccc2)NC(=O)[C@@H](CC(C)C)NC(=O)[C@@H](C(C)C)NC(=O)[C@@H](CC(C)C)NC(=O)[C@H](CC(C)C)NC(=O)[C@@H](Cc2ccccc2)NC(=O)[C@@H](CC(C)C)NC(=O)[C@@H](C(C)C)NC(=O)[C@@H](CC(C)C)NC1=O | 0% | 12% | – | – | – | –
7 | CC(C)C[C@@H]1NC(=O)[C@H](Cc2ccccc2)NC(=O)[C@H](CC(C)C)NC(=O)[C@H](C(C)C)NC(=O)[C@H](CC(C)C)NC1=O (cyclo(FLLVL)) | 33% | 25% | – | – | – | –
8 | CC(C)C[C@@H]1NC(=O)[C@@H](Cc2ccccc2)NC(=O)[C@@H](CC(C)C)NC(=O)[C@@H](C(C)C)NC(=O)[C@@H](CC(C)C)NC(=O)[C@H](CC(C)C)NC(=O)[C@@H](Cc2ccccc2)NC(=O)[C@@H](CC(C)C)NC(=O)[C@@H](C(C)C)NC(=O)[C@@H](CC(C)C)NC1=O | 40% | 79% | – | – | – | –
9 | CC(C)C[C@@H]1NC(=O)[C@H](Cc2ccccc2)NC(=O)[C@@H](CC(C)C)NC(=O)[C@H](C(C)C)NC(=O)[C@@H](CC(C)C)NC(=O)[C@H](CC(C)C)NC(=O)[C@H](Cc2ccccc2)NC(=O)[C@@H](CC(C)C)NC(=O)[C@H](C(C)C)NC(=O)[C@@H](CC(C)C)NC1=O | 0% | 9% | – | – | – | –
10 | CC(C)C[C@@H]1NC(=O)[C@H](Cc2ccccc2)NC(=O)[C@@H](CC(C)C)NC(=O)[C@@H](C(C)C)NC(=O)[C@H](CC(C)C)NC(=O)[C@H](CC(C)C)NC(=O)[C@@H](Cc2ccccc2)NC(=O)[C@@H](CC(C)C)NC(=O)[C@@H](C(C)C)NC(=O)[C@H](CC(C)C)NC1=O | 0% | 7% | – | – | – | –
11 | CC(C)C[C@@H]1NC(=O)[C@H](Cc2ccccc2)NC(=O)[C@H](CC(C)C)NC(=O)[C@@H](C(C)C)NC(=O)[C@H](CC(C)C)NC(=O)[C@H](CC(C)C)NC(=O)[C@H](Cc2ccccc2)NC(=O)[C@H](CC(C)C)NC(=O)[C@@H](C(C)C)NC(=O)[C@H](CC(C)C)NC1=O | 0% | 30% | – | – | – | –
12 | CC(C)C[C@@H]1NC(=O)[C@H](Cc2ccccc2)NC(=O)[C@@H](CC(C)C)NC(=O)[C@@H](C(C)C)NC(=O)[C@@H](CC(C)C)NC(=O)[C@H](CC(C)C)NC(=O)[C@@H](Cc2ccccc2)NC(=O)[C@@H](CC(C)C)NC(=O)[C@@H](C(C)C)NC(=O)[C@H](CC(C)C)NC1=O | 0% | 15% | – | – | – | –
13 | CC(C)C[C@@H]1NC(=O)[C@H](CC(C)C)NC(=O)[C@@H](Cc2ccccc2)NC(=O)[C@H](CC(C)C)NC(=O)[C@H](C(C)C)NC(=O)[C@H](CC(C)C)NC(=O)[C@H](CC(C)C)NC(=O)[C@@H](Cc2ccccc2)NC(=O)[C@H](CC(C)C)NC(=O)[C@H](C(C)C)NC1=O | 0% | 11% | – | – | – | –
14 | CC(C)C[C@@H]1NC(=O)[C@H](Cc2ccccc2)NC(=O)[C@@H](Cc2ccccc2)N(C)C(=O)[C@@H](C(C)C)NC(=O)[C@H](CC(C)C)NC(=O)[C@H](CC(C)C)NC(=O)[C@H](Cc2ccccc2)NC(=O)[C@@H](Cc2ccccc2)N(C)C(=O)[C@@H](C(C)C)NC(=O)[C@H](CC(C)C)NC1=O | 0% | 10% | – | – | – | –
15 | CC(C)C[C@@H]1NC(=O)[C@H](Cc2ccccc2)NC(=O)[C@@H](Cc2ccccc2)NC(=O)[C@@H](C(C)C)NC(=O)[C@H](CC(C)C)NC(=O)[C@H](CC(C)C)NC(=O)[C@H](Cc2ccccc2)NC(=O)[C@@H](Cc2ccccc2)NC(=O)[C@@H](C(C)C)NC(=O)[C@H](CC(C)C)NC1=O | 16% | 13% | – | – | – | –
16 | CC(C)C[C@@H]1NC(=O)[C@H](C(C)C)NC(=O)[C@@H](CC(C)C)NC(=O)[C@@H](CC(C)C)NC(=O)[C@H](Cc2ccccc2)NC(=O)[C@H](CC(C)C)NC(=O)[C@H](C(C)C)NC(=O)[C@@H](CC(C)C)NC(=O)[C@@H](CC(C)C)NC(=O)[C@H](Cc2ccccc2)NC1=O | 0% | 48% | – | – | – | –
17 | CC(C)C[C@@H]1NC(=O)[C@H](Cc2ccccc2)NC(=O)[C@H](CC(C)C)NC(=O)[C@@H](C(C)C)NC(=O)[C@@H](CC(C)C)NC(=O)[C@H](CC(C)C)NC(=O)[C@H](Cc2ccccc2)NC(=O)[C@H](CC(C)C)NC(=O)[C@@H](C(C)C)NC(=O)[C@@H](CC(C)C)NC1=O | 0% | 25% | – | – | – | –
18 | CC(C)C[C@@H]1NC(=O)[C@H](CC(C)C)NC(=O)[C@@H](Cc2ccccc2)NC(=O)[C@@H](CC(C)C)NC(=O)[C@H](C(C)C)NC(=O)[C@H](CC(C)C)NC(=O)[C@H](CC(C)C)NC(=O)[C@@H](Cc2ccccc2)NC(=O)[C@@H](CC(C)C)NC(=O)[C@H](C(C)C)NC1=O | 0% | 36% | – | – | – | –
19 | CC(C)C[C@@H]1NC(=O)[C@H](CC(C)C)NC(=O)[C@@H](Cc2ccccc2)NC(=O)[C@@H](CC(C)C)NC(=O)[C@@H](C(C)C)NC(=O)[C@H](CC(C)C)NC(=O)[C@H](CC(C)C)NC(=O)[C@@H](Cc2ccccc2)NC(=O)[C@@H](CC(C)C)NC(=O)[C@@H](C(C)C)NC1=O | 0% | 10% | – | – | – | –
20 | CC(C)C[C@@H]1NC(=O)[C@H](Cc2ccccc2)NC(=O)[C@H](CC(C)C)NC(=O)[C@H](C(C)C)NC(=O)[C@@H](CC(C)C)NC(=O)[C@H](CC(C)C)NC(=O)[C@H](Cc2ccccc2)NC(=O)[C@H](CC(C)C)NC(=O)[C@H](C(C)C)NC(=O)[C@@H](CC(C)C)NC1=O | 0% | 12% | – | – | – | –
21 | CC(C)C[C@@H]1NC(=O)[C@H](CC(C)C)NC(=O)[C@@H](Cc2ccccc2)NC(=O)[C@@H](CC(C)C)NC(=O)[C@@H](C(C)C)NC(=O)[C@@H](CC(C)C)NC(=O)[C@H](CC(C)C)NC(=O)[C@@H](Cc2ccccc2)NC(=O)[C@@H](CC(C)C)NC(=O)[C@@H](C(C)C)NC1=O | 0% | 8% | – | – | – | –
22 | CC(C)C[C@@H]1NC(=O)[C@H](Cc2ccccc2)NC(=O)[C@@H](CC(C)C)NC(=O)[C@@H](C(C)C)NC(=O)[C@H](CC(C)C)NC(=O)[C@H](CC(C)C)NC(=O)[C@H](Cc2ccccc2)NC(=O)[C@@H](CC(C)C)NC(=O)[C@@H](C(C)C)NC(=O)[C@H](CC(C)C)NC1=O | 99% | 99% | 2 nM | 1 nM | 50000 | 3%
23 | CC(C)C[C@@H]1NC(=O)[C@H](C(C)C)NC(=O)[C@H](CC(C)C)NC(=O)[C@@H](CC(C)C)NC(=O)[C@@H](Cc2ccccc2)NC(=O)[C@H](CC(C)C)NC(=O)[C@H](C(C)C)NC(=O)[C@H](CC(C)C)NC(=O)[C@@H](CC(C)C)NC(=O)[C@@H](Cc2ccccc2)NC1=O | 0% | 12% | – | – | – | –
